# Unmarked numbers belong to inactive results.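 The calls were made as follows: active = growth inhibition above 25% in both replicates, a cutoff set 3 SD above the mean; inconclusive = above 25% in only one replicate; inactive = the rest.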
# Experiment: OD615 S. cerevisiae growth inhibition, permissive medium, pilot counter-assay, permissive growth control for S. cerevisiae lifespan shortening project (AID 705)
# Conditions: OD615, 24 h, at 10 µM, active compounds read high
# Outline: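 assay system = Saccharomyces cerevisiae strain carrying genetically modified DeaD replicative-lifespan system | technique = absorbance (optical density) at 615 nm | buffer or medium = permissive raffinose/galactose medium | timing = cells pre-grown 4 h, then 24 h compound exposure, 30 °C humidified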
row,Compound,growth inhibition
1,CCN(c1ccccc1)c1cc(C)nc2nc(C)nn12,-17%
2,Cc1sc(NC(=O)CCCC(=O)O)c(C#N)c1C,-0.59%
3,CCOc1ccc2nc(N3CCC(C(=O)Nc4nnc(CC)s4)CC3)sc2c1,-13.1%
4,O=C(CN1C(=O)C2C3C=CC(C3)C2C1=O)Nc1ccc2nccnc2c1 (stereo not given),7.15%
5,Cn1nc(CC(=O)NC2CCCCCC2)c2ccccc2c1=O,3.21%
6,O=C(C1CCN(S(=O)(=O)c2cccc3cccnc23)CC1)N1CCCC1,11.8%
7,COc1ccc(CNc2oc(C)nc2C#N)cc1,-0.095%
8,CCOc1ccc2nc(N3CCC(C(=O)N4CCN(c5ccccn5)CC4)CC3)sc2c1,-4.53%
9,CC(=NCc1cccnc1)C1=C(O)c2ccccc2C1=O,-0.03%
10,CC1CSc2nnc(CCc3ccccc3)n21 (stereo not given),2.06%
11,Nn1c(SC/C=C/c2ccccc2)nnc1-c1ccccn1,-5.81%
12,Cc1cc(-c2nnc(-c3cc4ccccc4oc3=O)o2)c(C)n1-c1ccccc1,-0.055%
13,COc1ccc(NS(=O)(=O)c2ccc(NS(=O)(=O)c3ccc(C)cc3)cc2)nn1,-13.5%
14,CCC(C)C1C(C#N)=C(N)Oc2n[nH]c(-c3ccccc3)c21 (stereo not given),-4.81%
15,Cc1c(NC2=C(Cl)C(=O)N(c3ccccc3)C2=O)c(=O)n(-c2ccccc2)n1C,8.25%
16,COc1ccc(C2C(C(=O)NCCN3CCOCC3)c3ccccc3C(=O)N2C)cc1OC (stereo not given),-2.92%
17,CN1C(=O)CS(=O)c2ccc(C(=O)NC3CC3)cc21 (stereo not given),1.7%
18,COc1ccc(CN2CCN(c3ncccn3)CC2)c(OC)c1,-0.81%
19,Cc1ccc(CSc2nc3c(c(=O)[nH]c(=O)n3C)n2CCC(C)C)cc1,-2.01%
20,COC(=O)C1C(=O)CC(C)(O)C(C(=O)OC)C1c1ccc2c(c1)OCO2 (stereo not given),-10.3%

row,Compound,growth inhibition
1,Cn1c(NC(=O)c2ccc(Cl)cc2Cl)cc(=O)n(C)c1=O,-4.17%
2,CCCCC1CCC(c2nc(-c3cccnc3)no2)CC1 (stereo not given),-7.54%
3,CCc1nnc(NC(=O)CSc2nnc(Cc3cccn3C)n2C)s1,5.43%
4,COc1ccc(-c2noc(-c3cccc(OC)c3OC)n2)cc1OC,-8.92%
5,CCCc1cc(C(=O)N2CCN(C(c3ccccc3)c3ccccc3)CC2)no1,-10.9%
6,CCN(CC)CCCNC(=O)c1cc(-c2ccc(O)cc2)on1,-14.6%
7,COc1ccccc1-n1c(SC)nc(O)cc1=O,1.24%
8,CSC1=NCCN1C(=O)c1ccc(Br)o1,-2.9%
9,CCNC(=O)c1c(N)sc2c1CCCCC2,-5.81%
10,COc1cc(OC)c(NC(=O)c2ccc(Br)o2)cc1Cl,-8.78%
11,COc1ccc(OC)c(NC(=O)NC2(C(F)(F)F)Oc3ccccc3O2)c1,-4.07%
12,O=C(Nc1cnc2ccccc2c1)c1ccncc1,-8.13%
13,Cc1ccc(-c2nn(-c3ccccc3)cc2C(=O)N2CCOCC2)cc1,-8.14%
14,CCN(CC)CCNC(=O)Cn1nc(Cc2cccnc2)c2ccccc2c1=O,-3.85%
15,CC(=O)c1ccc(OCC(O)CN2CCC(C)CC2)cc1 (stereo not given),-0.26%
16,COC(=O)c1cccnc1-n1c(=O)c2cccnc2n(Cc2cccc(OC)c2)c1=O,-13.7%
17,Cc1cc(NS(=O)(=O)c2ccc(NC(=O)Nc3ccccc3)cc2)no1,4.26%
18,CSCC[C@@H](C(=O)O)N1Cc2ccccc2C1=O,7.93%
19,CCC(NC(=O)c1ccccc1NC(=O)c1ccco1)C(=O)NC1CCCCC1 (stereo not given),-4.2%
20,CC(C)N(Cc1ccccc1)C(=O)c1cnc2n(c1=O)CCS2,-1.66%

# — PubChem BioAssay
